The first assay deals with Z-138 non-Hodgkin's lymphoma cells. As to the kind of experiment: Antiproliferative assay. The class given is cell-based, human. As to conditions: read-out: IC50 Z-138; 72 h incubation, two independent experiments. The gist of the method: (§1)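 Adherent lines were seeded at 500 (Capan-1), 1000 (LN-229, HCT-116) or 1500 (NCI-H460) cells/well and dosed after overnight incubation. Suspension lines were seeded at 2500 (HL-60, K-562, Z-138) or 5500 (DND-41) cells/well directly onto compound. Seven 5-fold concentrations ran from 100 to 0.006 μM for 72 h. Viability was read as MTS absorbance at 490 nm after 3 h, and IC50 was derived from OD values. Two independent experiments.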
The IC50 is the concentration that gives 50% inhibition. Take `Fc1cc(-c2nc3ccc(Cl)cc3[nH]2)ccc1OCCN1CCOCC1` [Compound 24, 4-(2-(4-(6-Chloro-1H-benzo[d]imidazol-2-yl)-2-fluorophenoxy)ethyl)morpholine]: the IC50 is no less than 80.5 µM.

In the case of `O=C(COc1ccc(-c2nc3ccc(Cl)cc3[nH]2)cc1F)N1CCOCC1` [Compound 25, 2-(4-(6-Chloro-1H-benzo[d]imidazol-2-yl)-2-fluorophenoxy)-1-morpholinoethan-1-one], the IC50 was no less than 64.8 µM.

The test system of the next assay is K-562 chronic myeloid leukemia cells. As to the kind of experiment: Antiproliferative assay. It is filed as cell-based. The note with it: Homo sapiens, K562, 72 h, read-out: IC50 K-562. The gist of the method: as §1
With `Fc1cc(-c2nc3ccc(Cl)cc3[nH]2)ccc1OCCN1CCOCC1` [Compound 24, 4-(2-(4-(6-Chloro-1H-benzo[d]imidazol-2-yl)-2-fluorophenoxy)ethyl)morpholine], the IC50 was greater than 100 µM.

For the compound `O=C(COc1ccc(-c2nc3ccc(Cl)cc3[nH]2)cc1F)N1CCOCC1` [Compound 25, 2-(4-(6-Chloro-1H-benzo[d]imidazol-2-yl)-2-fluorophenoxy)-1-morpholinoethan-1-one], the IC50 was greater than 100 µM.

The next assay deals with Staphylococcus aureus (ATCC 25923). The experiment in a line: Antibacterial MIC, macrodilution method, S. aureus. The class given is cell-based. As to conditions: ATCC25923, read-out: MIC S. aureus. The gist of the method:
(§2)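 CLSI M07-A9 tube macrodilution. Strains were grown overnight on nutrient agar at 37 °C, and colonies were suspended in Mueller-Hinton broth. Inoculum was 1 × 10^6 per mL (5 × 10^5 per mL in test). DMSO stock was 5120 μg/mL. Final concentrations were 256 to […] in 2 mL. Tubes were incubated at 37 °C for 16–20 h. Controls were inoculum with and without 1% DMSO, and broth alone.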
As a reminder, the MIC is the lowest concentration that inhibits growth of the organism. Consider `Fc1cc(-c2nc3ccc(Cl)cc3[nH]2)ccc1OCCN1CCOCC1` [Compound 24, 4-(2-(4-(6-Chloro-1H-benzo[d]imidazol-2-yl)-2-fluorophenoxy)ethyl)morpholine], for which the minimum inhibitory concentration (MIC) is greater than 256 µg/mL.

`O=C(COc1ccc(-c2nc3ccc(Cl)cc3[nH]2)cc1F)N1CCOCC1` [Compound 25, 2-(4-(6-Chloro-1H-benzo[d]imidazol-2-yl)-2-fluorophenoxy)-1-morpholinoethan-1-one]: the MIC was greater than 256 µg/mL.

The subject of the next assay is Capan-1 pancreatic adenocarcinoma cells. As to the kind of experiment: Antiproliferative assay. It is filed as cell-based. As to conditions: Homo sapiens, CAPAN-1, 72 h, read-out: IC50 Capan-1. The gist of the method: as §1
Take `Fc1cc(-c2nc3ccc(Cl)cc3[nH]2)ccc1OCCN1CCOCC1` [Compound 24, 4-(2-(4-(6-Chloro-1H-benzo[d]imidazol-2-yl)-2-fluorophenoxy)ethyl)morpholine]: the IC50 is greater than 100 µM.

As to `O=C(COc1ccc(-c2nc3ccc(Cl)cc3[nH]2)cc1F)N1CCOCC1` [Compound 25, 2-(4-(6-Chloro-1H-benzo[d]imidazol-2-yl)-2-fluorophenoxy)-1-morpholinoethan-1-one], the IC50 is greater than 100 µM.

A further assay concerns Klebsiella pneumoniae (ATCC 27736). As to the kind of experiment: Antibacterial MIC, macrodilution method, K. pneumoniae. The class given is cell-based. As to conditions: ATCC27736, read-out: MIC K. pneumoniae. The essentials:
as §2
On to `Fc1cc(-c2nc3ccc(Cl)cc3[nH]2)ccc1OCCN1CCOCC1` [Compound 24, 4-(2-(4-(6-Chloro-1H-benzo[d]imidazol-2-yl)-2-fluorophenoxy)ethyl)morpholine], for which the MIC was greater than 256 µg/mL.

Consider `O=C(COc1ccc(-c2nc3ccc(Cl)cc3[nH]2)cc1F)N1CCOCC1` [Compound 25, 2-(4-(6-Chloro-1H-benzo[d]imidazol-2-yl)-2-fluorophenoxy)-1-morpholinoethan-1-one], for which the MIC is greater than 256 µg/mL.

The test system of a further assay is LN-229 glioblastoma cells. The experiment in a line: Antiproliferative assay. The class given is cell-based. As to conditions: Homo sapiens, LN-229, 72 h, read-out: IC50 LN-229. The essentials: as §1
Regarding `Fc1cc(-c2nc3ccc(Cl)cc3[nH]2)ccc1OCCN1CCOCC1` [Compound 24, 4-(2-(4-(6-Chloro-1H-benzo[d]imidazol-2-yl)-2-fluorophenoxy)ethyl)morpholine], the IC50 is greater than 100 µM.

Regarding `O=C(COc1ccc(-c2nc3ccc(Cl)cc3[nH]2)cc1F)N1CCOCC1` [Compound 25, 2-(4-(6-Chloro-1H-benzo[d]imidazol-2-yl)-2-fluorophenoxy)-1-morpholinoethan-1-one], the IC50 was greater than 100 µM.

The next assay concerns HL-60 acute myeloid leukemia cells. As to the kind of experiment: Antiproliferative assay. It is filed as cell-based. As to conditions: Homo sapiens, HL-60, 72 h, read-out: IC50 HL-60. The essentials: as §1
Turning to `Fc1cc(-c2nc3ccc(Cl)cc3[nH]2)ccc1OCCN1CCOCC1` [Compound 24, 4-(2-(4-(6-Chloro-1H-benzo[d]imidazol-2-yl)-2-fluorophenoxy)ethyl)morpholine], the IC50 is greater than 100 µM.

As for `O=C(COc1ccc(-c2nc3ccc(Cl)cc3[nH]2)cc1F)N1CCOCC1` [Compound 25, 2-(4-(6-Chloro-1H-benzo[d]imidazol-2-yl)-2-fluorophenoxy)-1-morpholinoethan-1-one], the IC50 was greater than 100 µM.

For a further assay, the system named is HCT-116 colon carcinoma cells. As to the kind of experiment: Antiproliferative assay. It is filed as cell-based. The note with it: Homo sapiens, HCT-116, 72 h, read-out: IC50 HCT-116. The gist of the method:
as §1
Take `Fc1cc(-c2nc3ccc(Cl)cc3[nH]2)ccc1OCCN1CCOCC1` [Compound 24, 4-(2-(4-(6-Chloro-1H-benzo[d]imidazol-2-yl)-2-fluorophenoxy)ethyl)morpholine]: the IC50 was greater than 100 µM.

Consider `O=C(COc1ccc(-c2nc3ccc(Cl)cc3[nH]2)cc1F)N1CCOCC1` [Compound 25, 2-(4-(6-Chloro-1H-benzo[d]imidazol-2-yl)-2-fluorophenoxy)-1-morpholinoethan-1-one], for which the IC50 was greater than 100 µM.

Another assay concerns Pseudomonas aeruginosa (ATCC 9027). The experiment in a line: Antibacterial MIC, macrodilution method, P. aeruginosa. The class given is cell-based. As to conditions: ATCC9027, read-out: MIC P. aeruginosa. The gist of the method:
as §2
With `Fc1cc(-c2nc3ccc(Cl)cc3[nH]2)ccc1OCCN1CCOCC1` [Compound 24, 4-(2-(4-(6-Chloro-1H-benzo[d]imidazol-2-yl)-2-fluorophenoxy)ethyl)morpholine], the minimum inhibitory concentration (MIC) is greater than 256 µg/mL.

For `O=C(COc1ccc(-c2nc3ccc(Cl)cc3[nH]2)cc1F)N1CCOCC1` [Compound 25, 2-(4-(6-Chloro-1H-benzo[d]imidazol-2-yl)-2-fluorophenoxy)-1-morpholinoethan-1-one], the MIC was greater than 256 µg/mL.

The next assay concerns Escherichia coli (ATCC 25922). The experiment in a line: Antibacterial MIC, macrodilution method, E. coli. The class given is cell-based. The note with it: ATCC25922, read-out: MIC E. coli. The gist of the method:
as §2
In the case of `Fc1cc(-c2nc3ccc(Cl)cc3[nH]2)ccc1OCCN1CCOCC1` [Compound 24, 4-(2-(4-(6-Chloro-1H-benzo[d]imidazol-2-yl)-2-fluorophenoxy)ethyl)morpholine], the MIC is greater than 256 µg/mL.

For the compound `O=C(COc1ccc(-c2nc3ccc(Cl)cc3[nH]2)cc1F)N1CCOCC1` [Compound 25, 2-(4-(6-Chloro-1H-benzo[d]imidazol-2-yl)-2-fluorophenoxy)-1-morpholinoethan-1-one], the MIC was greater than 256 µg/mL.

The subject of a further assay is NCI-H460 non-small cell lung cancer cells. As to the kind of experiment: Antiproliferative assay. As to conditions: Homo sapiens, NCI-H460, 72 h, read-out: IC50 NCI-H460. It is filed as cell-based. The gist of the method:
as §1
As to `Fc1cc(-c2nc3ccc(Cl)cc3[nH]2)ccc1OCCN1CCOCC1` [Compound 24, 4-(2-(4-(6-Chloro-1H-benzo[d]imidazol-2-yl)-2-fluorophenoxy)ethyl)morpholine], the half-maximal inhibitory concentration (IC50) was greater than 100 µM.

Turning to `O=C(COc1ccc(-c2nc3ccc(Cl)cc3[nH]2)cc1F)N1CCOCC1` [Compound 25, 2-(4-(6-Chloro-1H-benzo[d]imidazol-2-yl)-2-fluorophenoxy)-1-morpholinoethan-1-one], the 50% inhibitory concentration (IC50) was greater than 100 µM.

The record behind these values is paper PMC12062833 (RSC Medicinal Chemistry, 2025).
